These results are taken from ChEMBL document CHEMBL2021862, “5-imino-1,2,4-thiadiazoles: first small molecules as substrate competitive inhibitors of glycogen synthase kinase 3” (J Med Chem, 2012).

pIC50: −log10 of the molar value. The source made the active and inactive calls. The rule behind the calls is not given here.

One series deals with NSC. Description: Neurogenic activity in rat hippocampal NSC assessed as increase in beta-tubulin after 24 hrs by DAPI staining-based immunocytometric analysis. The format is functional, cell-based. As to conditions: Hippocampus. The essentials:
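Neurospheres from adult rat hippocampus were expanded in DMEM/F12 with EGF and FGF (10 ng/mL each) and B27, and treated with compound. Spheres were plated on poly-L-lysine without growth factors. Cells were fixed in 4% paraformaldehyde, permeabilized with 0.1% Triton X-100, stained with anti-β-tubulin (Tuj1) and an Alexa secondary, counterstained with DAPI, and imaged by confocal microscopy.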

For series [1], the target named is T1, Glycogen synthase kinase-3 beta (Homo sapiens, UniProt P49841). The series can be described thus: Non-competitive inhibition of human recombinant GSK3beta at 10 uM after 30 mins by Michaelis-Menten equation in presence of 1 to 50 uM ATP. As to conditions: 0.4 to 2 uM, in the assay text read “at 0.4 to 2 uM” for “at 10 uM”. Put shortly:
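Double-reciprocal kinetics on GSK-3β using the ADP-Glo kinase assay. ATP was varied from 1 to 50 μM and inhibitor from 0.4 to 2 μM, with GS-2 fixed at 12.5 μM. Each point is the mean of two experiments, each run in duplicate.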
Target sequence in this assay (P49841 whole entry, looked up): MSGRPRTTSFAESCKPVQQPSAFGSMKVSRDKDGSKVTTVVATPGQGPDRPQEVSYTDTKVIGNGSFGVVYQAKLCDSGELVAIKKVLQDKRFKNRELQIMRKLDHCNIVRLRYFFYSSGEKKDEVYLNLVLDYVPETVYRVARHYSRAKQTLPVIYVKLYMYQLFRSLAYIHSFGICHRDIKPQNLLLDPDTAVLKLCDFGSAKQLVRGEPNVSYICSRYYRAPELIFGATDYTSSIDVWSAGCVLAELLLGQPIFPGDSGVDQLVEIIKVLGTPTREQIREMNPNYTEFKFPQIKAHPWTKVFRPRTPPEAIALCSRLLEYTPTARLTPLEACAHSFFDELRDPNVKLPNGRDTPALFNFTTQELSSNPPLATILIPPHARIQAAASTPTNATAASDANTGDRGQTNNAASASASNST

For series [2], the target named is T1, Glycogen synthase kinase-3 beta. The series can be described thus: Inhibition of human recombinant GSK3beta at 10 uM after 30 mins by luminescence assay in presence of ATP. The essentials:
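Human recombinant GSK-3β (20 ng) with prephosphorylated polypeptide substrate 25 μM and ATP 1 μM in 50 mM HEPES pH 7.5, 1 mM EDTA, 1 mM EGTA, 15 mM Mg acetate. Final DMSO ≤1%. Incubated 30 min at 30 °C, stopped with Kinase-Glo reagent, and luminescence read after 10 min. Inhibition is relative to the no-inhibitor maximum. IC50 is the concentration giving 50% activity loss.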
Target sequence in this assay (P49841 whole entry, looked up): as above

In the next series the test system is Astrocyte. The series can be described thus: Neuroprotective activity in rat astrocytes assessed as decrease in LPS-induced nitrite production at 28 to 52 ug/ml after 24 hrs administered 1 hr before LPS challenge by Griess method. The format is functional, cell-based. The essentials:
(§1)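 Astrocytes and microglia were from neonatal (P2) rat cortex, separated by shaking; microglia received 10 ng/mL GM-CSF. Purity >98% (OX42/GFAP). Cells were pretreated 1 h with compound, then given LPS for 24 h. Supernatant was mixed 1:1 with Griess reagent, left 15 min at room temperature, and absorbance read at 492/540 nm.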
In general terms: Griess reagent forms a coloured azo dye with nitrite.

Series [3] deals with T1, Glycogen synthase kinase-3 beta. Description: Competitive inhibition of human recombinant GSK3beta at 0.5 to 2.5 uM after 30 mins by Michaelis-Menten equation in presence of 1 uM ATP.
Target sequence in this assay (P49841 whole entry, looked up): as above
Another series deals with Cortical neurone. Description: Neuroprotective activity in rat cortical neurons assessed as decrease in LPS-induced nitrite production at 28 to 52 ug/ml after 24 hrs administered 1 hr before LPS challenge by Griess method. The format is functional. Put shortly:
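Cortical neurons from E18 rats were grown in Neurobasal/B-27 at 37 °C, 5% CO2 for 1 week. They were pretreated 1 h with compound, then exposed to supernatant from LPS-stimulated microglia. After 24 h, nitrite in the medium was measured by Griess reaction (equal volume reagent, 15 min room temperature, absorbance 492/540 nm).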

For a further series, the system named is Microglia. Description: Neuroprotective activity in rat microglia cells assessed as decrease in LPS-induced nitrite production at 28 to 52 ug/ml after 24 hrs administered 1 hr before LPS challenge by Griess method. The format is functional, cell-based. Put shortly: as §1
Series [4] addresses T1, Glycogen synthase kinase-3 beta. Description: Inhibition of human recombinant GSK3beta after 30 mins by luminescence assay in presence of ATP.
Target sequence in this assay (P49841 whole entry): as the sequence (P49841 whole entry, looked up) above
The nature of series [5]: Effective permeability across porcine polar brain lipid after 4 hrs by PAMPA. Particulars: pig, PAMPA. In general terms: In PAMPA a lipid-coated filter parts donor from acceptor wells.
The target in series [6] is T1, Glycogen synthase kinase-3 beta. The series can be described thus: Competitive inhibition of human recombinant GSK3beta at 12.5 to 100 uM after 30 mins by Michaelis-Menten equation in presence of 1 uM ATP. The essentials:
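Lineweaver–Burk kinetics on human recombinant GSK-3β. GS-2 substrate was varied from 12.5 to 100 μM against inhibitor at 0.5–2.5 μM, with ATP held at 1 μM. Luminescent kinase read-out. Each point is the mean of two experiments, each run in duplicate.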
Target sequence in this assay (P49841 whole entry, looked up): as above

As a reminder, the inhibition is how much of the control response was suppressed. Consider `OCC/N=c1\nc(-c2ccccc2)n(-c2ccccc2)s1`, for which the outcome in the series with NSC, in the series with Astrocyte, in the series with Cortical neurone and in the series on Microglia was Active. Also, the inhibition entry in [1] and in [3] was “Active” each time. Besides, the inhibition in series [2] is over 60%.

As usually defined, the pIC50 is the negative decadic logarithm of the IC50, by convention in mol/L. A word on the Papp: it is a coefficient for how fast a substance crosses the barrier. Low values mean slow passage, high ones fast passage. With `Br.c1ccc(-c2n/c(=N\CCN3CCOCC3)sn2-c2ccccc2)cc1`, the inhibition result in [1] and in series [3] was “Active” throughout. The inhibition in [2] was over 60%. Besides, in [4], the pIC50 is 6.05. The Papp at 4 h in series [5] turned out to be 7.2 ×10⁻⁶ cm/s.

With `Br.c1ccc(-c2n/c(=N\Cc3cccnc3)sn2-c2ccccc2)cc1`, the result in the series with NSC, with Astrocyte, with Cortical neurone and in the series with Microglia was Active. The inhibition result in [1] and in series [3] was “Active” throughout. Further, the inhibition in series [2] was over 60%. In addition, the pIC50 in series [4] was 5.89. Moreover, the Papp at 4 h in series [5] worked out at 10.7 ×10⁻⁶ cm/s.

H-YRRAAVPPSPSLSRHSSPHQAEDEEE-OH: the inhibition result in series [6] is “Active”.
